Experimental data reported in ChEMBL document CHEMBL4043089, “Allosteric Targeting of the Fanconi Anemia Ubiquitin-Conjugating Enzyme Ube2T by Fragment Screening” (J Med Chem, 2017).
Residue numbers refer to the chain shown, from its start. The source made the active and inactive calls. The rule behind the calls is not given here.

Experiments:
[1] = target: T1, Ubiquitin-conjugating enzyme E2 T (Homo sapiens) (UniProt Q9NPD8); experiment: Binding affinity to [1H-15N]-labeled N-terminal 6xHis-Smt3 tagged human Ube2T (1 to 154 residues) expressed in Escherichia coli BL21(DE3) by chemical shift perturbation assay
T1 sequence (whole entry): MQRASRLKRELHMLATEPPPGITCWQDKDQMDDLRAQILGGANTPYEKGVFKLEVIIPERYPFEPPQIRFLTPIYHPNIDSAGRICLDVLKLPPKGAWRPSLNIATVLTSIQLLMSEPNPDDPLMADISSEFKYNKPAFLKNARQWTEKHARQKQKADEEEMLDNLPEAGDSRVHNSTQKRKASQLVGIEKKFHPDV

[2] = target: T2, Ubiquitin-conjugating enzyme E2 T (Homo sapiens, UniProt Q9NPD8); experiment: Binding affinity to full length N-terminal 6xHis-Smt3 tagged human Ube2T expressed in Escherichia coli BL21(DE3) by ITC
T2 sequence (Q9NPD8 whole entry): T1 sequence (whole entry)

[3] = target: T1, Ubiquitin-conjugating enzyme E2 T (Homo sapiens); experiment: Inhibition of full length N-terminal 6xHis-Smt3 tagged human Ube2T expressed in Escherichia coli BL21(DE3) assessed as FANCD2 ubiquitination after 15 mins in presence of fluorescently-labeled Ub/recombinant human E1/ATP by fluorescence assay
Procedure, shortened: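 Ube2T-driven FANCD2 monoubiquitination with E1, FANCL and fluorescently labelled ubiquitin, tested as a four-point titration. Gels were fluorescence-scanned, and the integrated intensity of the monoubiquitinated FANCD2 band was normalized to DMSO reactions. Three independent experiments, plotted as mean ± range.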

[4] = target: T1, Ubiquitin-conjugating enzyme E2 T (Homo sapiens); experiment: Inhibition of full length N-terminal 6xHis-Smt3 tagged human Ube2T expressed in Escherichia coli BL21(DE3) assessed as FANCD2 ubiquitination at 2.5 mM after 15 mins in presence of fluorescently-labeled Ub/recombinant human E1/FANCL in 0.05% Tween20 containing buffer by fluorescence assay
[5] = target: Ubiquitin-conjugating enzyme E2 D3 (Homo sapiens) (UniProt P61077); experiment: Inhibition of UbcH5c (unknown origin) assessed as RNF4 ubiquitination at 2.5 mM after 15 mins in presence of fluorescently-labeled […] by fluorescence assay
Sequence of Ubiquitin-conjugating enzyme E2 D3 (Homo sapiens) (P61077 whole entry, looked up): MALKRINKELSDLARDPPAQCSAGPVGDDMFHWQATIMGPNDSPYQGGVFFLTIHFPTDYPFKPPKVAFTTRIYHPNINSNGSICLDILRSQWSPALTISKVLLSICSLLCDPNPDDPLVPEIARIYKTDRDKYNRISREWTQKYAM

[6] = test system: T3, Ubiquitin-conjugating enzyme E2 T (Homo sapiens), Q9NPD8 [P73K]; experiment: Binding affinity to full length recombinant N-terminal 6xHis-Smt3 tagged human Ube2T P73K mutant expressed in Escherichia coli BL21(DE3) by ITC
T3 sequence (whole entry): T1 sequence (whole entry) with P73K

Compound | Activity [1] | Kd [2] | inhibition [3] | inhibition [4] | inhibition [5] | Activity [6]
N#Cc1cc(-c2ccccc2)oc1N | Dose-dependent effect | – | – | – | – | –
NCc1nc2ccccc2s1 | Dose-dependent effect | 1300 µM | Dose-dependent effect | Active | inactive | –
NC(=O)c1ccc(-c2ccccn2)s1 | Dose-dependent effect | – | – | – | – | –
NC(=O)C1CCCc2c1[nH]c1ccc(Cl)cc21 (configuration not stated) | Dose-dependent effect | – | Dose-dependent effect | Active | inactive | Active
Nc1nc(-c2ccccc2)cs1 | Dose-dependent effect | – | Dose-dependent effect | Active | inactive | Active
